Usually pEC50 stands for −log10 of the EC50, conventionally taken in molar units. Broadly, the half-life is the time needed for the level to fall by half in the phase considered. Read a high half-life as slow loss. As usually defined, the Cmax is the peak of the concentration-time curve. The term clearance denotes the rate of elimination divided by the concentration. As usually defined, the MRT is a mean duration of stay, worked out from the concentration-time curve. One may read the pIC50 as the negative decadic logarithm of the IC50, by convention in mol/L.

The target of data set [1] is T1, Melanocyte-stimulating hormone receptor (Homo sapiens, UniProt Q01726). Kind of data set: In vitro intrinsic activity against human Melanocortin 1 receptor (MC1R).
Target sequence in this assay (Q01726 whole entry, looked up): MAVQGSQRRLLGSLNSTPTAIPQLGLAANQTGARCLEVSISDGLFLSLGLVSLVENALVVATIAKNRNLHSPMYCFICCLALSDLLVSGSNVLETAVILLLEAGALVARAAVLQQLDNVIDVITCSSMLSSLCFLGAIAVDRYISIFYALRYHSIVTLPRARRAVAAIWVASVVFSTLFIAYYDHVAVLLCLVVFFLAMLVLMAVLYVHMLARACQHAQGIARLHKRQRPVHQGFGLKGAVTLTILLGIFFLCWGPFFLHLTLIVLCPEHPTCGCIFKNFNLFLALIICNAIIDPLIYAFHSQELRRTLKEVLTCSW
Data set [2] addresses T2, Melanocortin receptor 4 (Homo sapiens, UniProt P32245). Kind of data set: In vitro effective concentration towards human Melanocortin 4 receptor (MC4R) was determined by a SPA-based cAMP assay in melanoma cells. The data set is classed as cell-based. In general terms: Cyclic AMP is a second messenger, typically raised through Gs and lowered through Gi signalling.
Data set [3] in a line: Half life by intravenous administration of 6.8 umol/kg dose in mice. The data set is classed as ADME, organism-based. Conditions: mouse, in vivo. The procedure, abridged:
(§1)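 Balb/c mice (n = 3) given a single intravenous dose of 6.8 μmol/kg in 50:50 PEG400–water, with plasma pharmacokinetic parameters derived from the concentration–time profile.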

Data set [4] is described as follows: Cmax value was evaluated in mice by intravenous administration of 6.8 umol/kg dose. The data set is classed as ADME, organism-based. Also noted: dose 6.8 umol/kg, route intravenous. Conditions: mouse, in vivo. The procedure, abridged: as §1
A short description of data set [5]: Cl value was determined by intravenous administration of 6.8 umol/kg dose in mice. Format: ADME, organism-based. Conditions: mouse, in vivo. The procedure, abridged:
as §1

In data set [6] the target is T3, Melanocortin receptor 5 (Homo sapiens, UniProt P33032). Description: In vitro intrinsic activity against human Melanocortin 5 receptor (MC5R). A digest of the protocol: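 A SPA-based cAMP assay was run in CHO cells overexpressing human MC-5R. EC50 and intrinsic activity (%) are given ± SEM.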
T3 sequence (P33032 whole entry): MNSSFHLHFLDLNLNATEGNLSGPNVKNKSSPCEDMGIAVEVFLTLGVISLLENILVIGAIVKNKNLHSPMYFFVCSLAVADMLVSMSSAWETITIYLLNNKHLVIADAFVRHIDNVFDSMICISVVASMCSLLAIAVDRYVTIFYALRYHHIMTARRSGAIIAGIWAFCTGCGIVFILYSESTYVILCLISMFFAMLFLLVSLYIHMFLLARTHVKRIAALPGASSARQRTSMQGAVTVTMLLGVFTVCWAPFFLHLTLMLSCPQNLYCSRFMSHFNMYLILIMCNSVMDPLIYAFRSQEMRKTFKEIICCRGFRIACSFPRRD
A short description of data set [7]: Vss value was determined by intravenous administration of 6.8 umol/kg dose in mice. Format: ADME, organism-based. Conditions: mouse, in vivo, read-out: Vss. A digest of the protocol: as §1
Data set [8] concerns the target T2, Melanocortin receptor 4. Description: In vitro intrinsic activity against human Melanocortin 4 receptor (MC4R).
In data set [9] the target is T4, Melanocortin receptor 3 (Homo sapiens, UniProt P41968). Description: In vitro inhibitory concentration against human Melanocortin 3 receptor (MC3R).
T4 sequence (P41968 whole entry): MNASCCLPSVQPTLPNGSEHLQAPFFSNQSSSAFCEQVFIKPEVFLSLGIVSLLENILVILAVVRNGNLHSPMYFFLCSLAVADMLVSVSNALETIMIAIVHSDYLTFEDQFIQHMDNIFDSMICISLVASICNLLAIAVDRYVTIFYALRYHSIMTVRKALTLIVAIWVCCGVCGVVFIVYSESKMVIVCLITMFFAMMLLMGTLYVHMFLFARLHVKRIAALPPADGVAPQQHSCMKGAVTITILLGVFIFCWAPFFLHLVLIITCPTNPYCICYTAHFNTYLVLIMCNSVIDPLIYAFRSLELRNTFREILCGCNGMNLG
The target of data set [10] is T4, Melanocortin receptor 3. Description: In vitro intrinsic activity against human Melanocortin 3 receptor (MC3R).
The target in data set [11] is T1, Melanocyte-stimulating hormone receptor. Description: In vitro effective concentration towards human Melanocortin 1 receptor (MC1R) in SPA-based cAMP assay in melanoma cells. The data set is classed as cell-based.
Target sequence in this assay (Q01726 whole entry): as the sequence (Q01726 whole entry, looked up) above
A short description of data set [12]: MRT value was determined by intravenous administration of 6.8 umol/kg dose in mice. Format: ADME, organism-based. Conditions: mouse, in vivo. A digest of the protocol:
as §1

For data set [13], the target named is T1, Melanocyte-stimulating hormone receptor. Kind of data set: In vitro inhibitory concentration against human Melanocortin 1 receptor (MC1R).
Target sequence in this assay (Q01726 whole entry): as the sequence (Q01726 whole entry, looked up) above
The target of data set [14] is T3, Melanocortin receptor 5. Kind of data set: In vitro effective concentration towards human Melanocortin 5 receptor (MC5R) was determined by a SPA-based cAMP assay in melanoma cells. Format: cell-based.
For data set [15], the target named is T4, Melanocortin receptor 3. Kind of data set: In vitro effective concentration towards human Melanocortin 3 receptor (MC3R) was determined by a SPA-based cAMP assay in melanoma cells. Format: cell-based.
The target of data set [16] is T4, Melanocortin receptor 3. Kind of data set: In vitro effective concentration towards human Melanocortin-3 receptor (MC3R) was determined by a SPA-based cAMP assay in melanoma cells. Format: cell-based.

pEC50, pIC50: −log10 of the molar value. Calls of active or inactive are those of the source.

T2 sequence (P32245 whole entry): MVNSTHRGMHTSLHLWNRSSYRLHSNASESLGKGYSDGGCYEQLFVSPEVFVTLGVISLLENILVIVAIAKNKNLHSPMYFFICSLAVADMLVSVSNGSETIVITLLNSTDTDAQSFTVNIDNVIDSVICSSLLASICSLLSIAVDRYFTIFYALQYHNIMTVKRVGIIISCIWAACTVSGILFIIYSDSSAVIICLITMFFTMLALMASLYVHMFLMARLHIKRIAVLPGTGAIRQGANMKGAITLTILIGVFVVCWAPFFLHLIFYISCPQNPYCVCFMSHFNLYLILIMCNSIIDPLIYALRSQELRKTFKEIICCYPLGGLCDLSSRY

For `CCCC(=O)C1(c2ccccc2)CCN(C(=O)[C@@H](Cc2ccc(OC)cc2)NC(=O)[C@@H](N)Cc2c[nH]cn2)CC1`, in [1], the Intrinsic activity amounted to 67%.

With `CCCC(=O)C1(c2ccccc2)CCN(C(=O)[C@@H](Cc2ccc(OC)cc2)NC(=O)[C@@H](N)Cc2cncn2C)CC1`, the pEC50 on Melanocortin receptor 4 [2] was 5.59; in data set [11], 7.55; at Melanocortin receptor 5 [14], 5.36. The compound further showed a half-life in [3] of 1.5 h. For the same compound, the concentration in data set [4] peaked (Cmax) at 2200 nM. The compound further yielded a clearance in data set [5] of 110 mL/min/kg. Further, the Intrinsic activity is 92% in data set [1], 15% on Melanocortin receptor 5 [6], 39% on Melanocortin receptor 4 [8] and 2.1% at Melanocortin receptor 3 [10]. The Vd in data set [7] came out at 8.2 L/kg. Also, on Melanocortin receptor 3 [9], the NA entry was “inactive”. For the same compound, the MRT in [12] is 1.2 h. In data set [13], the pIC50 was 6.92.

Take `CCCC(=O)C1(c2ccccc2)CCN(C(=O)[C@@H](Cc2ccc(OC)cc2)NC(=O)[C@@H](Cc2c[nH]cn2)NC(=O)c2ccccc2)CC1`: the Intrinsic activity in data set [1] was 98%; on Melanocortin receptor 5 [6], 65%; on Melanocortin receptor 4 [8], 95%; at Melanocortin receptor 3 [10] it was 100%.

With `CCCC(=O)C1(c2ccccc2)CCN(C(=O)[C@@H](Cc2ccc(OC)cc2)NC(=O)[C@H](N)Cc2cnc[nH]2)CC1`, the pEC50 at Melanocortin receptor 4 [2] was 6.20; at Melanocortin receptor 3 [15], 5.77; in [11] it was 8.82; at Melanocortin receptor 5 [14], 5.00. In [13], this compound gave a pIC50 of 7.49.

Regarding `CCCC(=O)C1(c2ccccc2)CCN(C(=O)[C@@H](Cc2ccc(OC)cc2)NC(=O)[C@H](O)Cc2c[nH]cn2)CC1`, the Intrinsic activity in [1] is 90%; at Melanocortin receptor 5 [6], 20%; on Melanocortin receptor 4 [8] it was 95%; at Melanocortin receptor 3 [10], 85%.

As to `CCCC(=O)C1(c2ccccc2)CCN(C(=O)[C@@H](Cc2ccc(OC)cc2)NC(=O)[C@@H](Cc2cnc[nH]2)NC(=O)c2ccccc2)CC1`, the pEC50 at Melanocortin receptor 4 [2] is 8.54; on Melanocortin receptor 3 [15], 6.60; in data set [11], 9.72; at Melanocortin receptor 5 [14], 5.68. This compound also had a pIC50 in data set [13] of 8.51.

`COc1ccc(C[C@@H](NC(=O)[C@H]2Cc3ccccc3CN2)C(=O)N2CCC3(CC2)CN(S(C)(=O)=O)c2ccccc23)cc1`: the pEC50 was 7.40 on Melanocortin receptor 4 [2] and 6.66 in data set [11]. The Intrinsic activity in [1] is 80%; at Melanocortin receptor 4 [8], 95%.

Take `CCCC(=O)C1(c2ccccc2)CCN(C(=O)[C@@H](Cc2ccc(OC)cc2)NC(=O)[C@@H](Cc2c[nH]cn2)NC(C)=O)CC1`: the pEC50 on Melanocortin receptor 4 [2] is 7.64; on Melanocortin receptor 3 [15], 5.66; in data set [11], 9.46; at Melanocortin receptor 5 [14], 5.41. The Intrinsic activity in data set [1] is 96%; at Melanocortin receptor 5 [6], 90%; at Melanocortin receptor 4 [8], 96%; on Melanocortin receptor 3 [10], 90%. For the same compound, in data set [13], the pIC50 was 8.29.

On to `CCCC(=O)C1(c2ccccc2)CCN(C(=O)[C@@H](Cc2ccc(OC)cc2)NC(=O)[C@@H](N)Cc2cnc[nH]2)CC1`, for which the pEC50 in data set [11] was 6.40. In data set [13], the negative-log IC50 (pIC50) was 5.89.

On to `CCCC(=O)C1(c2ccccc2)CCN(C(=O)[C@@H](Cc2ccc(OC)cc2)NC(=O)[C@H](N)Cc2c[nH]cn2)CC1`, for which the Intrinsic activity in [1] was 93%; on Melanocortin receptor 5 [6] it was 40%; on Melanocortin receptor 4 [8], 103%; at Melanocortin receptor 3 [10] it was 98%.

Turning to `CCCC(=O)C1(c2ccccc2)CCN(C(=O)[C@@H](Cc2ccc(OC)cc2)NC(=O)[C@H](O)Cc2cnc[nH]2)CC1`, the pEC50 is 7.11 at Melanocortin receptor 4 [2], 5.41 on Melanocortin receptor 3 [16], 8.42 in data set [11] and 5.57 at Melanocortin receptor 5 [14]. The compound also had a pIC50 in data set [13] of 8.26.

On to `CCCC(=O)C1(c2ccccc2)CCN(C(=O)[C@@H](Cc2ccc(OC)cc2)NC(=O)[C@H](N)Cc2cncn2C)CC1`, for which the Intrinsic activity in data set [1] was found to be 34%. The same compound showed a pEC50 in [11] of 6.29. Also, the pIC50 in data set [13] was 5.82.

For `CCCC(=O)C1(c2ccccc2)CCN(C(=O)[C@@H](Cc2ccc(OC)cc2)NC(=O)CCc2c[nH]cn2)CC1`, the Intrinsic activity in [1] turned out to be 97%; at Melanocortin receptor 5 [6], 32%; on Melanocortin receptor 4 [8], 92%; on Melanocortin receptor 3 [10], 85%.

Consider `CCCC(=O)C1(c2ccccc2)CCN(C(=O)[C@@H](Cc2ccc(OC)cc2)NC(=O)CCc2cnc[nH]2)CC1`, for which the negative-log EC50 (pEC50) is 6.08 at Melanocortin receptor 4 [2], 5.15 at Melanocortin receptor 3 [15], 8.60 in [11] and 5.03 on Melanocortin receptor 5 [14]. Moreover, the pIC50 in data set [13] is 7.74.

The values above are taken from ChEMBL document CHEMBL1136734, “Discovery of tyrosine-based potent and selective melanocortin-1 receptor small-molecule agonists with anti-inflammatory properties” (J Med Chem, 2003).
